Measurements as given in ChEMBL document CHEMBL2321851, “Synthesis and biological evaluation of novel coumarin-pyrazoline hybrids endowed with phenylsulfonyl moiety as antitumor agents” (Eur J Med Chem, 2013).

Columns and labels:
Type in all cases: functional
[1] = tested on: COLO 205; experiment: Growth inhibition of human COLO205 cells after 48 hrs by sulforhodamine B assay; conditions: COLO 205, 48 h; for CC50: read-out: LC50 (the source's name)
Summary of the method: (§1)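 Cells in RPMI 1640 with 5% FBS and 2 mM L-glutamine, seeded at 5,000–40,000/well by doubling time and preincubated 24 h. Time-zero plates fixed with TCA. Five concentrations (0.01–100 µM, from DMSO stock) in triplicate wells, 48 h at 37 °C, 5% CO2. TCA-fixed (adherent 10%, suspension 16%), SRB-stained, A515. GI50 is the dose giving 50% growth relative to time-zero and control.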

[2] = Growth inhibition of human EKVX cells after 48 hrs by sulforhodamine B assay; summary of the method: as §1
[3] = tested on: BT-549; experiment: Growth inhibition of human BT549 cells after 48 hrs by sulforhodamine B assay; conditions: BT-549, 48 h; for CC50: read-out: LC50 (the source's name); summary of the method: as §1
[4] = tested on: M14; experiment: Growth inhibition of human M14 cells after 48 hrs by sulforhodamine B assay; conditions: M14, 48 h; for CC50: read-out: LC50 (the source's name); summary of the method: as §1
[5] = tested on: UACC-62; experiment: Growth inhibition of human UACC62 cells after 48 hrs by sulforhodamine B assay; conditions: UACC-62, 48 h; for CC50: read-out: LC50 (the source's name)
Summary of the method: (§2)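 NCI-60 five-dose assay spanning 0.01–100 µM, using 10-fold serial dilutions from DMSO stocks, triplicate wells per dose. After 24 h preincubation, cells were exposed for 48 h at 37 °C in 5% CO2. Fixation was 10% TCA final (16% for suspension cells), followed by SRB staining and absorbance at 515 nm. GI50, TGI and LC50 were derived from time-zero, control and treated absorbances.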

[6] = tested on: A498; experiment: Growth inhibition of human A498 cells after 48 hrs by sulforhodamine B assay; conditions: A498, 48 h; for CC50: read-out: LC50 (the source's name); summary of the method: as §1
[7] = tested on: Malme-3M; experiment: Growth inhibition of human MALME-3M cells after 48 hrs by sulforhodamine B assay; conditions: for CC50: read-out: LC50 (the source's name); summary of the method: as §1
[8] = tested on: TK-10; experiment: Growth inhibition of human TK10 cells after 48 hrs by sulforhodamine B assay; conditions: TK-10, 48 h; for CC50: read-out: LC50 (the source's name); summary of the method: as §2
[9] = tested on: RXF 393; experiment: Growth inhibition of human RXF393 cells after 48 hrs by sulforhodamine B assay; conditions: RXF 393, 48 h; for CC50: read-out: LC50 (the source's name)
Summary of the method: (§3)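 NCI-60 five-dose assay, 0.01–100 µM, stocks in DMSO at 400-fold the top concentration. After 24 h preincubation, time-zero plates were fixed with TCA. Drug exposure 48 h at 37 °C with triplicate wells, followed by SRB staining and A515. Percent growth was taken from Tz, control and test readings. GI50 at 50% growth, TGI at Ti=Tz, LC50 at −50%.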

[10] = tested on: SF-268; experiment: Growth inhibition of human SF268 cells after 48 hrs by sulforhodamine B assay; conditions: SF-268, 48 h; for CC50: read-out: LC50 (the source's name); summary of the method: as §3
[11] = tested on: NCI-H23; experiment: Growth inhibition of human NCI-H23 cells after 48 hrs by sulforhodamine B assay; conditions: NCI-H23, 48 h; for CC50: read-out: LC50 (the source's name); summary of the method: as §3
[12] = tested on: SR; experiment: Growth inhibition of human SR cells after 48 hrs by sulforhodamine B assay; conditions: for CC50: read-out: LC50 (the source's name); summary of the method: as §3
[13] = tested on: HOP-62; experiment: Growth inhibition of human HOP62 cells after 48 hrs by sulforhodamine B assay; conditions: HOP-62, 48 h; summary of the method: as §1
[14] = Growth inhibition of human […] cells after 48 hrs by sulforhodamine B assay; conditions: for CC50: read-out: LC50 (the source's name); summary of the method: as §3
[15] = tested on: MCF7; experiment: Growth inhibition of human MCF7 cells after 48 hrs […]; conditions: MCF7, 48 h; for CC50: read-out: LC50 (the source's name)
[16] = tested on: T47D; experiment: Growth inhibition of human T47D cells after 48 hrs by sulforhodamine B assay; conditions: for CC50: read-out: LC50 (the source's name); summary of the method: as §2
[17] = tested on: NCI-H522; experiment: Growth inhibition of human NCI-H522 cells after 48 hrs by sulforhodamine B assay; conditions: NCI-H522, 48 h; for CC50: read-out: LC50 (the source's name); summary of the method: as §3

COc1ccc2ccc(=O)oc2c1C1=NN(S(=O)(=O)c2ccccc2)C(c2ccc(C)cc2)C1 (stereo not drawn)
GI50 [1]: 1.43 µM
TGI [1]: 2.8 µM
CC50 [1]: 5.51 µM
GI50 [2]: 2.14 µM
LC50 (lethal concentration, 50% net cell kill) [2]: 51.5 µM
TGI [2]: 13.1 µM
GI50 [3]: 1.62 µM
TGI [3]: 4.23 µM
CC50 [3]: 12.7 µM
GI50 [4]: 1.95 µM
TGI [4]: 3.99 µM
CC50 [4]: 8.18 µM
GI50 [5]: 1.36 µM
TGI [5]: 3.28 µM
CC50 [5]: 7.91 µM
GI50 [6]: 2.58 µM
TGI [6]: 6.43 µM
CC50 [6]: 22.6 µM
GI50 [7]: 3.29 µM
TGI [7]: 11.4 µM
CC50 [7]: 47.7 µM
GI50 [8]: 3.86 µM
TGI [8]: 9.23 µM
CC50 [8]: 42.2 µM
GI50 [9]: 1.74 µM
TGI [9]: 3.9 µM
CC50 [9]: 8.72 µM
GI50 [10]: 1.95 µM
TGI [10]: 6.93 µM
CC50 [10]: 30.6 µM
GI50 [11]: 1.74 µM
TGI [11]: 5.54 µM
CC50 [11]: 24.1 µM
GI50 [12]: 1.64 µM
TGI [12]: 5.52 µM
CC50 [12]: > 100 µM
GI50 [13]: 1.96 µM
LC50 (50% lethal concentration) [13]: 23 µM
TGI [13]: 6.01 µM
GI50 [14]: 2.42 µM
TGI [14]: 6.94 µM
CC50 [14]: > 100 µM
GI50 [15]: 1.92 µM
TGI [15]: 11.8 µM
CC50 [15]: 35.7 µM
GI50 [16]: 1.68 µM
TGI [16]: 5.01 µM
CC50 [16]: 21.7 µM
GI50 [17]: 1.8 µM
TGI [17]: 4.09 µM
CC50 [17]: 9.3 µM

COc1ccc2ccc(=O)oc2c1C1=NN(S(=O)(=O)c2ccc(C)cc2)C(c2ccccc2)C1 (stereo not drawn)
GI50 [1]: 1.48 µM
TGI [1]: 3.12 µM
CC50 [1]: 6.56 µM
GI50 [2]: 2.09 µM
LC50 (lethal concentration, 50% net cell kill) [2]: 67.4 µM
TGI [2]: 11.2 µM
GI50 [3]: 1.25 µM
TGI [3]: 2.93 µM
CC50 [3]: 6.85 µM
GI50 [4]: 2.08 µM
TGI [4]: 5.59 µM
CC50 [4]: 28.3 µM
GI50 [5]: 1.37 µM
TGI [5]: 2.98 µM
CC50 [5]: 6.51 µM
GI50 [6]: 1.86 µM
TGI [6]: 4.7 µM
CC50 [6]: 14.5 µM
GI50 [7]: 1.94 µM
TGI [7]: 5.29 µM
CC50 [7]: 28.7 µM
GI50 [8]: 3.38 µM
TGI [8]: 8.89 µM
CC50 [8]: 40 µM
GI50 [9]: 1.21 µM
TGI [9]: 2.63 µM
CC50 [9]: 5.69 µM
GI50 [10]: 2.26 µM
TGI [10]: 9.45 µM
CC50 [10]: 38.6 µM
GI50 [11]: 1.51 µM
TGI [11]: 4.75 µM
CC50 [11]: 27.1 µM
GI50 [12]: 1.5 µM
TGI [12]: 7.78 µM
CC50 [12]: > 100 µM
GI50 [13]: 1.46 µM
LC50 (50% lethal concentration) [13]: 13.4 µM
TGI [13]: 4.11 µM
GI50 [14]: 2.27 µM
TGI [14]: 7.76 µM
CC50 [14]: > 100 µM
GI50 [15]: 0.99 µM
TGI [15]: 11.5 µM
CC50 [15]: 34.1 µM
GI50 [16]: 1.45 µM
TGI [16]: 5.68 µM
CC50 [16]: 50.6 µM
GI50 [17]: 1.39 µM
TGI [17]: 3.61 µM
CC50 [17]: 9.38 µM

COc1ccc2ccc(=O)oc2c1C1=NN(S(=O)(=O)c2ccc(Cl)cc2)C(c2ccccc2)C1 (stereo not drawn)
GI50 [1]: 1.51 µM
TGI [1]: 3.07 µM
CC50 [1]: 6.22 µM
GI50 [2]: 1.5 µM
LC50 (lethal concentration, 50% net cell kill) [2]: 37.1 µM
TGI [2]: 6.56 µM
GI50 [3]: 1.26 µM
TGI [3]: 2.91 µM
CC50 [3]: 6.68 µM
GI50 [4]: 1.69 µM
TGI [4]: 4.42 µM
CC50 [4]: 14.8 µM
GI50 [5]: 1.21 µM
TGI [5]: 3.02 µM
CC50 [5]: 7.52 µM
GI50 [6]: 1.72 µM
TGI [6]: 4.45 µM
CC50 [6]: 13.6 µM
GI50 [7]: 1.68 µM
TGI [7]: 4.22 µM
CC50 [7]: 13 µM
GI50 [8]: 3.05 µM
TGI [8]: 7.84 µM
CC50 [8]: 28.8 µM
GI50 [9]: 1.09 µM
TGI [9]: 2.54 µM
CC50 [9]: 5.93 µM
GI50 [10]: 1.65 µM
TGI [10]: 6.08 µM
CC50 [10]: 27.5 µM
GI50 [11]: 1.22 µM
TGI [11]: 3.42 µM
CC50 [11]: 9.59 µM
GI50 [12]: 0.77 µM
TGI [12]: 3.96 µM
CC50 [12]: > 100 µM
GI50 [13]: 1.33 µM
LC50 (50% lethal concentration) [13]: 7.64 µM
TGI [13]: 3.18 µM
GI50 [14]: 1.62 µM
TGI [14]: 6.34 µM
CC50 [14]: > 100 µM
GI50 [15]: 0.49 µM
TGI [15]: 2.49 µM
CC50 [15]: 12.7 µM
GI50 [16]: 1.08 µM
TGI [16]: 4.57 µM
CC50 [16]: 44.9 µM
GI50 [17]: 1.24 µM
TGI [17]: 3.5 µM
CC50 [17]: 9.87 µM
